Reference: ChEMBL document CHEMBL1140401, “Synthesis and pharmacological evaluation of Tic-hydantoin derivatives as selective sigma1 ligands. Part 2” (Bioorg Med Chem Lett, 2005)
pIC50: −log10 of the molar value.

Tests used:
Sigma 2 receptor = test: Inhibitory activity against opioid sigma 2 receptor in rat cerebral cortex using [3H]DTG (+300 nM (+)pentazocine) as radio ligand at pH 7.5 for 120 min at 22 degree C; type: tissue-based
MRC5 = test: Cytotoxicity against a human diploid embryonic lung cell line (MRC-5 cells) using the colorimetric MTT assay; type: functional
How it was run: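 MRC-5 human embryonic lung cells were exposed to the compounds, and viability was read by colorimetric MTT assay. The read-out is the CC50.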

[1] = target: Sigma non-opioid intracellular receptor 1 (Cavia porcellus) (UniProt Q60492); test: Selectivity index against opioid receptor sigma 1 versus cytotoxicity to that of inhibitory concentration
Sigma non-opioid intracellular receptor 1 (Cavia porcellus), sequence (Q60492 whole entry, looked up): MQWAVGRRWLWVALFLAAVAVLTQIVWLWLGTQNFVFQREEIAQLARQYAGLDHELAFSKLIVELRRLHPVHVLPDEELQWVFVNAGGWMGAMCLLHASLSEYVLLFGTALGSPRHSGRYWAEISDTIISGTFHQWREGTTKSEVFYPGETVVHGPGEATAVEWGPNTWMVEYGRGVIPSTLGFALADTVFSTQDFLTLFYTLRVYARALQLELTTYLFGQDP

| SMILES | pIC50 (Sigma 2 receptor) | CC50 (MRC5) [nM] | IS [1] |
| --- | --- | --- | --- |
| O=C1[C@@H]2Cc3ccccc3CN2C(=O)N1CCCNCCCCc1ccccc1 | – | 31000 | 2950 |
| CN(CCCCN1C(=O)[C@@H]2Cc3ccccc3CN2C1=O)CCc1ccccc1 | – | 106000 | 10700 |
| CN(CCCc1ccccc1)CCN1C(=O)[C@@H]2Cc3ccccc3CN2C1=O | – | 136000 | 10000 |
| O=C1[C@@H]2Cc3ccccc3CN2C(=O)N1CCN1CCCCC1 | < 6.00 | – | – |
| O=C1[C@@H]2Cc3ccccc3CN2C(=O)N1CCCNCc1ccccc1 | < 6.00 | – | – |

Further lines, with some results ahead:

| pIC50 (Sigma 2 receptor) | SMILES | CC50 (MRC5) [nM] | IS [1] |
| --- | --- | --- | --- |
| 7.09 | CN(CCCCCN1C(=O)[C@@H]2Cc3ccccc3CN2C1=O)Cc1ccccc1 | 101000 | 20200 |
| 6.45 | CN(CCCCc1ccccc1)CCN1C(=O)[C@@H]2Cc3ccccc3CN2C1=O | – | – |
| < 7.00 | CN(CCCCN1C(=O)[C@@H]2Cc3ccccc3CN2C1=O)Cc1ccccc1 | – | – |
| < 6.00 | CN(CCCCCc1ccccc1)CCN1C(=O)[C@@H]2Cc3ccccc3CN2C1=O | – | – |
| 7.68 | CN(CCCN1C(=O)[C@@H]2Cc3ccccc3CN2C1=O)CCc1ccccc1 | – | – |
| 6.30 | CN(CCCN1C(=O)[C@@H]2Cc3ccccc3CN2C1=O)Cc1ccccc1 | 196000 | – |
| 6.01 | CN(CCN1C(=O)[C@@H]2Cc3ccccc3CN2C1=O)Cc1ccccc1 | 107000 | 23800 |
